Active and inactive are the calls of the source. No cut-off for these calls is given here.
How the values were obtained:
[1] = tested on: Mus musculus; assay: Toxicity in Swiss albino mouse assessed as change in body weight at 5 mg/kg, po (reference value: 24.5 +/- 0.76 g); assay type: organism-based; set-up: dose 5 mg/kg, route oral; conditions: in vivo
[2] = tested on: MCF7; assay: Induction of microtubule polymerization in human MCF7 cells assessed as actin-tubulin cytoskeleton stabilization at 10 to 40 uM by confocal microscopy; assay type: cell-based
Procedure, shortened: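 MCF-7 cells treated, immunostained for actin and tubulin, and examined by confocal microscopy; paclitaxel-treated cells as positive control.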

[3] = tested on: MDA-MB-231; assay: Cell cycle arrest in human MDA-MB-231 cells assessed as increase in sub-diploid population after 24 hrs by propidium iodide staining-based FACS analysis; assay type: functional
Procedure, shortened: (§1)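 MDA-MB-231 grown in DMEM with 10% FBS at 37 °C, 5% CO2; 24 h treatment, then cold-PBS wash, 2 × 10⁶ cells/ml, absolute-ethanol fixation, RNase A, propidium iodide 50 µg/mL for 30 min at room temperature; flow cytometric DNA content, sub-diploid fraction scored.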

[4] = tested on: MDA-MB-231; assay: Cell cycle arrest in human MDA-MB-231 cells at 5 to 30 uM after 24 hrs by propidium iodide staining-based FACS analysis; assay type: functional; procedure, shortened: as §1
[5] = tested on: MCF7; assay: Cell cycle arrest in human MCF7 cells assessed as increase in sub-diploid population after 24 hrs by propidium iodide staining-based FACS analysis; assay type: functional
Procedure, shortened: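 MCF-7 in DMEM, 10% FBS, 37 °C, 5% CO2; treated 24 h, harvested, washed cold PBS, resuspended 2 × 10⁶ cells/ml, fixed absolute ethanol, RNase A treated, propidium iodide (50 µg/mL) 30 min room temperature; DNA content by flow cytometry; phase distribution versus untreated control.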

[6] = tested on: MDA-MB-231; assay: Cytotoxicity against human MDA-MB-231 cells after 48 to 72 hrs by MTT assay; assay type: functional, cell-based
Procedure, shortened: (§2)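 Cells in DMEM, 10% FBS, 37 °C, 5% CO2, plated and incubated 24 h; compounds diluted in phenol-red-free DMEM with 0.5% FBS, vehicle control; after exposure, MTT (5 mg/mL stock) added 3 h, formazan dissolved in DMSO, absorbance 570 nm; IC50 derived; podophyllotoxin and tamoxifen positive controls.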

[7] = tested on: HEK293; assay: Cytotoxicity against human HEK293 cells after 24 hrs by MTT assay; assay type: cell-based; conditions: HEK293, 24 h; procedure, shortened: as §2
[8] = tested on: MCF7; assay: Cytotoxicity against human MCF7 cells after 24 hrs by MTT assay; assay type: functional, cell-based; conditions: MCF7, 24 h; procedure, shortened: as §2
[9] = tested on: Mus musculus; assay: Toxicity in Swiss albino mouse assessed as change in eosinophil count at 5 to 1000 mg/kg, po relative to control; assay type: organism-based; set-up: dose 5-1000 mg/kg, route oral; conditions: in vivo
[10] = tested on: Mus musculus; assay: Toxicity in Swiss albino mouse assessed as change in neutrophil count at 5 to 1000 mg/kg, po relative to control; assay type: organism-based; set-up: dose 5-1000 mg/kg, route oral; conditions: in vivo
[11] = tested on: Mus musculus; assay: Toxicity in Swiss albino mouse assessed as change in lymphocyte count at 5 to 1000 mg/kg, po relative to control; assay type: organism-based; set-up: dose 5-1000 mg/kg, route oral; conditions: in vivo
[12] = Toxicity in po dosed Swiss albino mouse; assay type: organism-based; conditions: in vivo
Procedure, shortened: (§3)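 Acute oral toxicity per OECD guideline 423. Mice of 20–25 g, 3 male and 3 female per group (n = 6), acclimatised 7 days. Single oral dose of 5, 50, 300 or 1000 mg/kg in DMSO suspended in 0.7% carboxymethyl cellulose; controls got vehicle only. Mortality and clinical signs checked hourly on the dosing day, then daily. On day 7: body weight, haematology, serum biochemistry, necropsy and organ weights.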

[13] = tested on: Mus musculus; assay: Toxicity in Swiss albino mouse assessed as absolute kidney weight at 5 to 1000 mg/kg, po relative to control; assay type: organism-based; set-up: dose 5-1000 mg/kg, route oral; conditions: in vivo
[14] = tested on: Mus musculus; assay: Toxicity in Swiss albino mouse assessed as absolute brain weight at 5 to 1000 mg/kg, po relative to control; assay type: organism-based; set-up: dose 5-1000 mg/kg, route oral; conditions: in vivo
[15] = tested on: Mus musculus; assay: Toxicity in Swiss albino mouse assessed as relative heart weight at 5 to 1000 mg/kg, po relative to control; assay type: organism-based; set-up: dose 5-1000 mg/kg, route oral; conditions: in vivo
Procedure, shortened: (§4)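 One oral dose (5–1000 mg/kg; DMSO then 0.7% carboxymethyl cellulose vehicle; controls vehicle-only) was given to groups of 6 mice (3 male, 3 female). On day 7 the animals were sacrificed and necropsied for gross pathology. Absolute and relative weights of vital organs were recorded and compared with control.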

[16] = tested on: Mus musculus; assay: Toxicity in Swiss albino mouse assessed as relative spleen weight at 5 to 1000 mg/kg, po relative to control; assay type: organism-based; set-up: dose 5-1000 mg/kg, route oral; conditions: in vivo; procedure, shortened: as §4
[17] = tested on: Mus musculus; assay: Toxicity in Swiss albino mouse assessed as relative brain weight at 5 to 1000 mg/kg, po relative to control; assay type: organism-based; set-up: dose 5-1000 mg/kg, route oral; conditions: in vivo; procedure, shortened: as §4
[18] = tested on: Mus musculus; assay: Toxicity in Swiss albino mouse assessed as mortality up to 1000 mg/kg, po; assay type: organism-based; set-up: dose 1000 mg/kg, route oral; conditions: in vivo; procedure, shortened: as §3
[19] = tested on: Mus musculus; assay: Toxicity in Swiss albino mouse assessed as change in cholesterol level at 50 mg/kg, po (reference value: 81.64 +/- 4.26 mg/dL); assay type: organism-based; set-up: dose 50 mg/kg, route oral; conditions: in vivo
[20] = tested on: Mus musculus; assay: Toxicity in Swiss albino mouse assessed as change in cholesterol level at 5 mg/kg, po (reference value: 81.64 +/- 4.26 mg/dL); assay type: organism-based; set-up: dose 5 mg/kg, route oral; conditions: in vivo
[21] = tested on: Mus musculus; assay: Toxicity in Swiss albino mouse assessed as change in serum protein level at 300 mg/kg, po (reference value: 1.11 +/- 0.14 mg/ml); assay type: organism-based; set-up: dose 300 mg/kg, route oral; conditions: in vivo
[22] = tested on: Mus musculus; assay: Toxicity in Swiss albino mouse assessed as change in serum protein level at 50 mg/kg, po (reference value: 1.11 +/- 0.14 mg/ml); assay type: organism-based; set-up: dose 50 mg/kg, route oral; conditions: in vivo
[23] = tested on: Mus musculus; assay: Toxicity in Swiss albino mouse assessed as change in serum protein level at 5 mg/kg, po (reference value: 1.11 +/- 0.14 mg/ml); assay type: organism-based; set-up: dose 5 mg/kg, route oral; conditions: in vivo
[24] = tested on: Mus musculus; assay: Toxicity in Swiss albino mouse assessed as change in triglyceride level at 50 mg/kg, po (reference value: 121.45 +/- 24.02 mg/dL); assay type: organism-based; set-up: dose 50 mg/kg, route oral; conditions: in vivo
[25] = tested on: Mus musculus; assay: Toxicity in Swiss albino mouse assessed as change in triglyceride level at 5 mg/kg, po (reference value: 121.45 +/- 24.02 mg/dL); assay type: organism-based; set-up: dose 5 mg/kg, route oral; conditions: in vivo
[26] = tested on: Mus musculus; assay: Toxicity in Swiss albino mouse assessed as change in creatinine level at 1000 mg/kg, po (reference value: 0.63 +/- 0.18 mg/dL); assay type: organism-based; set-up: dose 1000 mg/kg, route oral; conditions: in vivo
[27] = tested on: Mus musculus; assay: Toxicity in Swiss albino mouse assessed as change in creatinine level at 5 mg/kg, po (reference value: 0.63 +/- 0.18 mg/dL); assay type: organism-based; set-up: dose 5 mg/kg, route oral; conditions: in vivo
[28] = tested on: Mus musculus; assay: Toxicity in Swiss albino mouse assessed as change in albumin level at 1000 mg/kg, po (reference value: 3.35 +/- 0.51 g/dL); assay type: organism-based; set-up: dose 1000 mg/kg, route oral; conditions: in vivo
[29] = tested on: Mus musculus; assay: Toxicity in Swiss albino mouse assessed as change in SGPT level at 50 mg/kg, po (reference value: 12.28 +/- 3.73 U/L); assay type: organism-based; set-up: dose 50 mg/kg, route oral; conditions: in vivo
[30] = tested on: Mus musculus; assay: Toxicity in Swiss albino mouse assessed as change in ALKP level at 50 mg/kg, po (reference value: 218.67 +/- 12.43 U/L); assay type: organism-based; set-up: dose 50 mg/kg, route oral; conditions: in vivo
[31] = tested on: Mus musculus; assay: Toxicity in Swiss albino mouse assessed as change in WBC count at 50 mg/kg, po (reference value: 14.2 +/- 7.49 X 10^3/mm'3); assay type: organism-based; set-up: dose 50 mg/kg, route oral; conditions: in vivo
[32] = tested on: Mus musculus; assay: Toxicity in Swiss albino mouse assessed as change in total haemoglobin level at 1000 mg/kg, po (reference value: 11.39 +/- 0.84 g/dL); assay type: organism-based; set-up: dose 1000 mg/kg, route oral; conditions: in vivo
[33] = tested on: Mus musculus; assay: Toxicity in Swiss albino mouse assessed as change in total haemoglobin level at 300 mg/kg, po (reference value: 11.39 +/- 0.84 g/dL); assay type: organism-based; set-up: dose 300 mg/kg, route oral; conditions: in vivo

In the case of `CCOC(=O)/C=C/c1ccc(O)c(/C(=C/c2ccc(O)cc2)C(=O)OCC)c1`, the Activity [1] is reported as 24.33 g, the Activity [2] is reported as “inactive” and the Activity [3] is reported as “Dose-dependent effect”. For the same compound, the Activity [4] was “inactive”, the Activity [5] was “Dose-dependent effect” and the Activity [6] was “Active”. For the same compound, the IC50 [7] was 12 µM, the IC50 [8] was 12 µM and the Activity [9] was “Non-toxic”. For the same compound, the Activity [10] was “Non-toxic”, the Activity [11] was “Non-toxic” and the MTD [12] was 300 mg/kg. The Activity [13] was “Non-toxic”, the Activity [14] was “Non-toxic” and the Activity [15] was “Non-toxic”. The Activity [16] was “Non-toxic”, the Activity [17] was “Non-toxic” and the Activity [18] was “Non-toxic”. It also gave an Activity [19] of 58.62 mg/dL, an Activity [20] of 75.94 mg/dL and an Activity [21] of 0.92 mg/mL. The Activity [22] was 0.94 mg/mL, the Activity [23] was 0.88 mg/mL and the Activity [24] was 147.23 mg/dL. It also gave an Activity [25] of 106.46 mg/dL, an Activity [26] of 1.87 mg/dL and an Activity [27] of 1.05 mg/dL. For the same compound, the Activity [28] was 3.86 g/dL, the Activity [29] was 12.52 U/L and the Activity [30] was 234.14 U/L. The Activity [31] was 14.7 ×10³ /mm3, the Activity [32] was 13.32 g/dL and the Activity [33] was 10.83 g/dL.
